Consider four compounds from ChEMBL document CHEMBL5154784, “Design, Synthesis, Biological Evaluation, and Computational Studies of Novel Ureidopropanamides as Formyl Peptide Receptor 2 (FPR2) Agonists to Target the Resolution of Inflammation in Central Nervous System Disorders” (J Med Chem, 2022).

Series [1] can be described thus: Cytotoxicity against mouse N9 cells assessed as reduction in cell viability at 1 to 100 uM incubated for 48 hrs by MTT assay relative to control. Format: toxicity, cell-based. The settings on record: n9, 48 h, dose 1-100 µM. The gist of the method:
(§1)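 MTT 0.5 mg/mL added for 3–4 h at 37 °C, formazan dissolved in DMSO/EtOH 1:1, absorbance read at 570 and 630 nm. Mean ± SD from at least two to three experiments in triplicate.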
For orientation: Tetrazolium assays rely on reduction of a dye to a coloured formazan, in cell work by metabolically active cells.

Series [2] is described as follows: Cytotoxicity against mouse N9 cells assessed as reduction in cell viability by measuring LDH release at 0.5 to 5 uM incubated for 24 hrs by LDH assay. Conditions: n9, 24 h, dose 0.5-5 µM. The series is classed as toxicity, cell-based. An outline of the steps:
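N9 cells (2 × 10^4/well) given compound at 0.5 or 5 μM, alone or with LPS (E. coli O111:B4, 100 ng/mL) added 30 min later, for 24 h at 37 °C. Released LDH measured in supernatant (30 min, room temperature, 490/630 nm). Expressed as % of untreated cells, mean ± SEM, at least three experiments in triplicate.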

For series [3], the target named is T1, N-formyl peptide receptor 2 (Homo sapiens, UniProt P25090).
T1 sequence (P25090 whole entry): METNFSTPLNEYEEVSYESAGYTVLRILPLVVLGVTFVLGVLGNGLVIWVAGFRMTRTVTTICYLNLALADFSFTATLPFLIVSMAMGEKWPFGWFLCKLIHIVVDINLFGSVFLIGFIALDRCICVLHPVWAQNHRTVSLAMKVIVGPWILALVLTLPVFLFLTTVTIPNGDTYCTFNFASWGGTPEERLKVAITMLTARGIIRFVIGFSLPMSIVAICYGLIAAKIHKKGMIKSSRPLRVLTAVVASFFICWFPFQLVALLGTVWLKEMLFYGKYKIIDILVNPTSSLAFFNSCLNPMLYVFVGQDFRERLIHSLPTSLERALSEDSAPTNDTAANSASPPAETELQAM
The series can be described thus: Antagonist activity at human FPR2 transfected in human HL-60 cells assessed as inhibition of WKYMVM-induced intracellular calcium mobilization preincubated for 10 mins followed by WKYMVM addition measured every 5 seconds for 240 secs by Fluo-4-AM dye based fluorescence assay. The series is classed as functional, cell-based. An outline of the steps:
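Fluo-4-loaded FPR2-HL60 cells pre-incubated 10 min with compound (1% DMSO final), then challenged with 5 nM WKYMVM. Maximum change over baseline taken as response. IC50 by four-parameter logistic regression of at least 5–6 point curves.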

In series [4] the target is T2, N-formyl peptide receptor 2 (Homo sapiens) (UniProt P25090).
T2 sequence (whole entry): T1 sequence (P25090 whole entry)
The series can be described thus: Agonist activity at human FPR2 transfected in HL-60 cells assessed as induction of intracellular calcium ions mobilization using WKYMVM as substrate preincubated for 10 mins followed by substrate addition and measured every 5 seconds for 240 secs by Fluo-4-AM dye based fluorescent assay relative to control. Format: functional, cell-based. The settings on record: filed as agonist. (A change in cytosolic calcium serves as a functional read-out for many receptors and channels.)

The target of series [5] is T3, fMet-Leu-Phe receptor (Homo sapiens, UniProt P21462).
T3 sequence (P21462 whole entry): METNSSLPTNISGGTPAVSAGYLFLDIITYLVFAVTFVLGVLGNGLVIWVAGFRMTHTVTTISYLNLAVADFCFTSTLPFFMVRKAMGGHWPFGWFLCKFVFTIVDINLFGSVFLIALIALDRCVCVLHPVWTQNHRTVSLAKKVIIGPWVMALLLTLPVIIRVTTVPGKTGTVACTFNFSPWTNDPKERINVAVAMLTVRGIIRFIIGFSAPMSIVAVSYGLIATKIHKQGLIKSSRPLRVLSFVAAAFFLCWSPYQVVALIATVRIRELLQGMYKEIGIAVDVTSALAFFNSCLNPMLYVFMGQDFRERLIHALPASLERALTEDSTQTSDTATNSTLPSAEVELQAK
The series can be described thus: Agonist activity at human FPR1 transfected in human HL-60 cells assessed as increase in calcium mobilization measured every 5 seconds for 240 secs by Fluo-4-AM dye based fluorescence assay. Format: functional, cell-based.

The target in series [6] is T1, N-formyl peptide receptor 2. The series can be described thus: Agonist activity at human FPR2 transfected in human HL-60 cells assessed as increase in calcium mobilization measured every 5 seconds for 240 secs by Fluo-4-AM dye based fluorescence assay. Format: functional, cell-based.
Series [7] can be described thus: Cytotoxicity against mouse N9 cells assessed as reduction in cell viability incubated for 48 hrs by MTT assay. Format: toxicity, cell-based. The gist of the method:
as §1

Series [8] addresses T3, fMet-Leu-Phe receptor. In words: Antagonist activity at human FPR1 transfected in human HL-60 cells assessed as inhibition of fMLF-induced intracellular calcium mobilization preincubated for 10 mins followed by fMLF addition and measured every 5 seconds for 240 secs by Fluo-4-AM dye based fluorescence assay. Format: functional, cell-based.
A short description of series [9]: Metabolic stability in rat liver microsomes assessed as compound remaining at 10 uM preincubated for 10 mins followed by NADPH addition and measured after 30 mins by HPLC analysis. The series is classed as ADME, Microsome. Conditions: time 40 min, read-out: Stability. The gist of the method: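 Rat liver microsomes (1.0 mg/mL protein), compound 10 μM final in 100 mM potassium phosphate pH 7.4, pre-incubated 10 min at 37 °C, then NADPH regenerating system added. After 30 min, % parent remaining by HPLC-DAD (C18, MeOH/H2O 80:20) versus incubation without NADPH system.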
(Liver microsomes are vesicles of endoplasmic reticulum, rich in cytochrome P450 enzymes.)

A short description of series [10]: Antiinflammatory activity against Sprague-Dawley rat primary microglial cells assessed as reduction in TNF-alpha expression at 0.1 uM incubated for 1 hr by ELISA method (reference value: 100 +/- […]). The series is classed as functional, Microglia. Also noted: scale not given: the % may be the effect or the level left.
In another series the test system is Microglia. In words: Anti-inflammatory activity against Sprague-Dawley rat primary microglial cells assessed as reduction in IL-10 expression at 0.1 uM incubated for 1 hr by ELISA method (reference value: 100 +/- 3.9 %). Format: functional. Also on record: scale not given: the % may be the effect or the level left.
Series [11] is described as follows: Antiinflammatory activity against Sprague-Dawley rat primary microglial cells assessed as reduction in IL-1beta expression at 0.1 uM incubated for 1 hr by ELISA method (reference value: 100 +/- 13 %). The series is classed as functional, Microglia. Also noted: scale not given: the % may be the effect or the level left.
The nature of series [12]: Antiinflammatory activity against Sprague-Dawley rat primary microglial cells assessed as reduction in IL-6 expression at 0.1 uM incubated for 1 hr by ELISA method (reference value: 100 +/- 2.16 %). The series is classed as functional, Microglia. Also on record: scale not given: the % may be the effect or the level left.
The nature of series [13]: Neurotoxicity against Sprague-Dawley rat primary microglial cells assessed as reduction in cell viability by measuring LDH release at 0.1 uM incubated for 24 hrs by LDH assay. Conditions: microglia. Format: toxicity, cell-based. An outline of the steps:
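Sprague–Dawley rat neonatal cortical microglia (>95% Iba-1+), switched to 1% FBS medium 1 h before treatment. Compound 0.1 μM for 1 h, then LPS 100 ng/mL for 24 h; WRW4 10 μM given 30 min before in some sets, 0.1% vehicle. Supernatant LDH read at 540 nm, % of vehicle controls, mean ± SEM.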

Series [14] is described as follows: Tlast in CD-1 mouse at 10 mg/kg, ip by UPLC analysis. The settings on record: in vivo. The series is classed as ADME, organism-based. An outline of the steps: (§2)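 Male CD-1 mice (25–30 g) dosed i.v. 1 mg/kg or i.p. 10 mg/kg in 5% DMSO/10% solutol HS 15/85% sterile water, n = 3 per time point. Cardiac-puncture blood under isoflurane: i.v. 0.083–8 h, i.p. 0.25–24 h. K2EDTA plasma, protein precipitation with acetonitrile (rolipram internal standard), UPLC on C18 column.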

The nature of series [15]: AUC (infinity) in CD-1 mouse at 1 mg/kg, iv measured upto 4 hrs by UPLC analysis. Also on record: time < 4 hrs, dose 1 mg/kg, route iv. The settings on record: in vivo. The series is classed as ADME, organism-based. The gist of the method: as §2
A short description of series [16]: Cmax in CD-1 mouse at 10 mg/kg, ip measured after 30 mins by UPLC analysis. The series is classed as ADME, organism-based. Also noted: time 30 min, dose 10 mg/kg, route ip. The settings on record: in vivo, 0.5 h. An outline of the steps:
as §2

Series [17] in a line: Cmax in CD-1 mouse at 1 mg/kg, iv measured after 5 mins by UPLC analysis. The series is classed as ADME, organism-based. Also on record: time 5 min, dose 1 mg/kg, route iv. Conditions: in vivo. The gist of the method: as §2
Series [18] is described as follows: Drug concentration in CD-1 mouse brain at 10 mg/kg, ip measured after 8 hrs by UPLC analysis. Format: ADME, organism-based. The settings on record: read-out: Ct. An outline of the steps:
(§3)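 Male CD-1 mice (25–30 g) given 10 mg/kg i.p. in 5% DMSO/10% solutol HS 15/85% water, n = 3 per time point. Brains taken after decapitation under anesthesia, homogenized in four volumes 0.1 N HEPES. Plasma drawn by cardiac puncture. Acetonitrile precipitation with rolipram internal standard, UPLC quantification. Brain-to-plasma ratio taken from paired brain and plasma levels.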

Series [19] can be described thus: Drug concentration in CD-1 mouse brain at 10 mg/kg, ip measured after 2 hrs by UPLC analysis. Format: ADME, organism-based. The settings on record: read-out: Ct. The gist of the method:
as §3

The nature of series [20]: AUC (infinity) in CD-1 mouse at 10 mg/kg, ip measured after 30 mins by UPLC analysis. The series is classed as ADME, organism-based. Also on record: time 30 min, dose 10 mg/kg, route ip. Conditions: in vivo, 0.5 h. The gist of the method: as §2
A short description of series [21]: Clast in CD-1 mouse at 1 mg/kg, iv measured upto 4 hrs by UPLC analysis. The series is classed as ADME, organism-based. The settings on record: in vivo, read-out: Clast. An outline of the steps:
as §2

A word on the IC50: it is the midpoint of a concentration-inhibition curve. As a reminder, the EC50 is the concentration that produces a half-maximal response. `N#Cc1ccc(C[C@H](NC(=O)Nc2ccc(F)cc2)C(=O)NC2CCCCNC2=O)cc1` (stereo partly drawn): the results for the Activity in [1] and in series [2] were 53% and “Non-Toxic”, respectively. Further, the figures for the IC50 (in series [3]; on fMet-Leu-Phe receptor [8]) were 350 nM and 3500 nM, respectively. Further, the Efficacy in series [4] amounted to 105%. The EC50 turned out to be 780 nM at fMet-Leu-Phe receptor [5] and 170 nM in [6]. Besides, in series [7], the EC50 at 48 h is greater than 100000 nM. For the same compound, in [9], the remaining at 0.5 h, 10 µM was determined as 85%.
Take H-WRWWWW-NH2: the Activity amounted to 121% in [10], 103% in the series on Microglia, 103% in series [11] and 108% in series [12].
Consider `N#Cc1ccc(C[C@H](NC(=O)Nc2ccc(F)cc2)C(=O)N2CCc3ccccc32)cc1`, for which the Activity entry in [2] and in [13] was “Non-Toxic” throughout. Also, the IC50 in series [3] amounted to 10 nM. Besides, the EC50 in [6] stood at 26 nM. For the same compound, the remaining at 0.5 h, 10 µM in series [9] worked out at 22%.
In general, AUC refers to concentration integrated over time. The term Cmax denotes the maximum level reached in the sampled fluid or tissue. Compound `N#Cc1ccc(C[C@H](NC(=O)Nc2ccc(F)cc2)C(=O)N2CCc3ccc(F)cc32)cc1` came in with a Tlast in [14] of 8 h. Besides, the values for the area under the curve (AUC) in [15] and in series [20] were 613 ng·h/mL and 731 ng·h/mL, respectively. Also, the Cmax in series [16] was found to be 192 ng/mL; in series [17], 1380 ng/mL. For the same compound, the Activity entry in series [2] and in series [13] was “Non-Toxic” each time. In addition, the concentration at 8 h in series [18] turned out to be 15.7 ng/g. Also, the concentration at 2 h in [19] worked out at 37 ng/g. Also, the concentration at 4 h in series [21] is 14.1 ng/mL.
